From publication PMC5221799 (International Journal of Nanomedicine, 2016) come the findings set out here.

As a reminder, the IC50 is the concentration at which inhibition is half-maximal.

Structures are written as SMILES. Read-outs that look alike come from different tables or passages of the source.

In data set [1] the test system is MCF7/ADR cells. Briefly: Annexin V-FITC/propidium iodide apoptosis assay by flow cytometry. Format: cell-based, human. As to conditions: 48 hours of incubation, Dox 20 μM. The procedure, abridged:
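MCF7/ADR cells (DMEM, 10% FBS; resistance kept with 1 μg/mL Dox, withdrawn 1 week before use) seeded at 10^5 cells/well and left 24 h. Treated with free Dox or nanoparticles (Dox 20 μM and/or anti-miR21 213.3 nM) for 48 h. Cells were washed, trypsinised, and stained with annexin V–FITC/PI for 15 min at room temperature in the dark, then analysed by flow cytometry. Untreated cells served as blanks; three repeats.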
(Flow cytometry measures light scatter and fluorescence of single cells or particles in a stream.)

The subject of data set [2] is MCF7/ADR xenografts. Briefly: In vivo antitumor efficacy in MCF7/ADR xenografts. The arrangement: species or system BALB/c nude mice. The note with it: tail vein every 3 days five times, n=6.
For data set [3], the system named is MCF7/ADR (Dox-resistant) cells. Briefly: CCK-8 cytotoxicity assay in MCF7/ADR cells. As to conditions: for IC50: read-out: IC50 of Dox or equivalent NLS-Dox, MCF7/ADR cells, CCK-8, mean ± SD (n=5). Format: cell-based, human. In outline: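 CCK-8 assay in MCF7 and MCF7/ADR cells (Dox withdrawn from resistant line 1 week prior). Cells seeded at 0.5×10^4/well, grown overnight, then exposed to a concentration range for 48 or 96 h. CCK-8 was added for 1 h at 37°C and A450 read. Viability = (Asample−Ablank)/(Anon-treated−Ablank)×100%. n=5.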
For orientation: Tetrazolium dyes change colour on reduction, which living cells bring about.

As for `COc1cccc2c1C(=O)c1c(O)c3c(c(O)c1C2=O)C[C@@](O)(C(=O)CO)C[C@@H]3O[C@H]1C[C@H](N)[C@H](O)[C@H](C)O1` [Free Dox, doxorubicin], the apoptotic cells in data set [1] is on record as 10.75%. Moreover, the “effect on growth of MCF7/ADR xenografts” value in data set [2] (free Dox 7.6 mg/kg) is recorded as “slight inhibitory effect”. Also, the “body weight change of tumor-bearing mice” value in data set [2] (measured for 3 weeks) is recorded as “significant weight loss”. Moreover, the “IC50 in MCF7/ADR cells relative to parent MCF7 cells” value in data set [3] (48 hours incubation) was “over 20 fold”. The IC50 in data set [3] (48 hours) is 49.4 ± 2.58 µM; in data set [3] (96 hours), 30 ± 1.46 µM.
